Reference: ChEMBL document CHEMBL5233289, “Synthesis of Quinoline and Dihydroquinoline Embelin Derivatives as Cardioprotective Agents” (J Nat Prod, 2023)
Calls of active or inactive are those of the source. No cut-off for these calls is given here.

Legend:
H9c2 [1] = experiment: Cardioprotective activity against rat H9c2 cells assessed as reduction in doxorubicin-induced cardiotoxicity by measuring cell viability at 20 uM incubated for 24 hrs in presence of doxorubicin by MTT assay; assay type: functional
Outline: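 H9c2 rat cardiomyocytes in DMEM with 10% FBS, seeded for 24 h, then co-treated with compound (20 μM) and DOX (1 μM) for 24 h. MTT added for 1 h at 37 °C, formazan dissolved in DMSO, absorbance read at 540 nm. DOX alone served as positive control. Mean ± SD, n = 3.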

MCF7 = experiment: Antagonizing activity against doxorubicin-induced antitumor activity in human MCF7 cells assessed as cell viability at 20 uM incubated for 24 hrs in presence of doxorubicin by MTT assay; assay type: toxicity, cell-based; details: mcf7, 24 h
Outline: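 MCF-7 human breast cancer cells in DMEM with 10% FBS, 37 °C, 5% CO2. They were co-treated with compound (20 μM) plus DOX (1 μM) for 24 h. Viability was read by MTT: 1 h at 37 °C, formazan in DMSO, A540. Mean ± SD, n = 3.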

H9c2 [2] = experiment: Induction of oxidative stress in rat H9c2 cells assessed as increase in intracellular ROS level at 20 uM incubated for 24 hrs by DCFH-DA staining based fluorometric analysis; assay type: toxicity, cell-based; details: h9c2, 24 h
Outline: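 Intracellular ROS in H9c2 cells. Cells were treated with compound (20 μM) alone or with DOX (1 μM) over 24 h, with NAC (1 mM) as ROS inhibitor. They were then loaded with 10 μM DCFH-DA for 30 min at 37 °C in the dark. Fluorescence was read at 485/550 nm. Mean ± SD, n = 3.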

[3] = biological target: Mitogen-activated protein kinase 1 and 3 (ERK2 and ERK1) (Rattus norvegicus) (UniProt P63086+P21708); experiment: Inhibition of doxorubicin-induced ERK1/2 activation in rat H9c2 cells assessed as reduction in ERK1/2 phosphorylation at 20 uM in presence of doxorubicin by immunoblot analysis; assay type: cell-based
Outline: (§1)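 H9c2 cell lysates after DOX (1 μM) alone or with derivative (20 μM) were run on SDS-PAGE and transferred to PVDF. Blots were probed for pAkt, Akt, pERK1/2, ERK1/2, Bax and Bcl-2, with β-actin as loading control. Detection used HRP secondary (2 h) and ECL, with densitometric quantification. Mean ± SD, n = 3.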

H9c2 [4] = experiment: Activation of Akt in rat H9c2 cells assessed as increase in Akt phosphorylation at 20 uM in presence of doxorubicin by immunoblot analysis; assay type: cell-based; details: filed as activator; outline: as §1
H9c2 [5] = experiment: Cardioprotective activity against doxorubicin-treated rat H9c2 cells assessed as decrease in Bax protein expression at 20 uM in presence of doxorubicin by immunoblot analysis; assay type: functional, cell-based; outline: as §1
H9c2 [6] = experiment: Cardioprotective activity against doxorubicin-treated rat H9c2 cells assessed as increase in Bcl2 protein expression at 20 uM in presence of doxorubicin by immunoblot analysis; assay type: functional, cell-based; outline: as §1
H9c2 [7] = experiment: Antioxidant activity against rat H9c2 cells assessed as reduction in doxorubicin-induced oxidative stress by measuring reduction in intracellular ROS level at 20 uM incubated for 24 hrs by DCFH-DA staining based fluorometric analysis
[8] = Cytotoxicity against mouse J774.A1 cells assessed as cell viability at 10 uM incubated for 24 hrs by MTT assay (reference value: 100%); assay type: toxicity, cell-based; details: read-out: Activity
Outline: (§2)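 J774A.1 murine macrophages or H9c2 rat cardiomyocytes, grown in DMEM with 10% FBS and 1% pen/strep, were seeded for 24 h and then incubated with compound alone for 24 h. MTT reagent was added for 1 h at 37 °C, formazan dissolved in DMSO, absorbance at 540 nm. Results relative to untreated cells, mean ± SD, n = 3.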

[9] = Cytotoxicity against mouse J774.A1 cells assessed as cell viability at 20 uM incubated for 24 hrs by MTT assay (reference value: 100%); assay type: toxicity, cell-based; details: read-out: Activity; outline: as §2
[10] = Cytotoxicity against rat H9c2 cells assessed as cell viability at 10 uM incubated for 24 hrs by MTT assay (reference value: 100%); assay type: toxicity, cell-based; details: read-out: Activity; outline: as §2
[11] = Cytotoxicity against rat H9c2 cells assessed as cell viability at 20 uM incubated for 24 hrs by MTT assay (reference value: 100%); assay type: toxicity, cell-based; details: read-out: Activity; outline: as §2
H9c2 [12] = experiment: Antioxidant activity against rat H9c2 cells assessed as reduction in doxorubicin-induced oxidative stress by measuring reduction in intracellular ROS level at 1 mM incubated for 24 hrs by DCFH-DA staining based fluorometric analysis

Chain of Mitogen-activated protein kinase 1 and 3 (ERK2 and ERK1) (Rattus norvegicus) (P21708 whole entry, looked up): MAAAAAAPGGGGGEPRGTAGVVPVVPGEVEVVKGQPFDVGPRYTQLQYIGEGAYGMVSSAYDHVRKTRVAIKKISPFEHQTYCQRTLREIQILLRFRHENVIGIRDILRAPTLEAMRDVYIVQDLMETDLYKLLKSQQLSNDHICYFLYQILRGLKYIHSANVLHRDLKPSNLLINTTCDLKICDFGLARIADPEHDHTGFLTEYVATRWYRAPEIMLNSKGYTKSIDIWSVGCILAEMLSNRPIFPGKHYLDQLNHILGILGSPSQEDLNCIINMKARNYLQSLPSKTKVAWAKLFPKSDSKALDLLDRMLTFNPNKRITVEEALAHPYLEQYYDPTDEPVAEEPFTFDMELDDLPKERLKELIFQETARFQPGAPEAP
Chain of Mitogen-activated protein kinase 1 and 3 (ERK2 and ERK1) (Rattus norvegicus) (P63086 whole entry, looked up): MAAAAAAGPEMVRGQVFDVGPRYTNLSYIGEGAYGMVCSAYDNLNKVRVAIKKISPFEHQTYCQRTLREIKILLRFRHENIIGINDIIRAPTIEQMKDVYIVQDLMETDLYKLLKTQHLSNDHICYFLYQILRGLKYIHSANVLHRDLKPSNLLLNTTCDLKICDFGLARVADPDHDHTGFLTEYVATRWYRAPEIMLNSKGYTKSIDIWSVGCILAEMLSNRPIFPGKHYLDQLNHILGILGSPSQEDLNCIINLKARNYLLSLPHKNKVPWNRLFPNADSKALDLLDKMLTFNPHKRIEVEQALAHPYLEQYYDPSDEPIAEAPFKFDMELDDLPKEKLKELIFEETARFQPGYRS

| Compound | Activity (H9c2 [1]) [%] | Activity (MCF7) | Activity (H9c2 [2]) | inhibition [3] | Activity (H9c2 [4]) | Activity (H9c2 [5]) | Activity (H9c2 [6]) | Activity (H9c2 [7]) | viability at 24 h, 10 µM [8] [%] | viability at 24 h, 20 µM [9] [%] | viability at 24 h, 10 µM [10] [%] | viability at 24 h, 20 µM [11] [%] | Activity (H9c2 [12]) |
| --- | --- | --- | --- | --- | --- | --- | --- | --- | --- | --- | --- | --- | --- |
| CCCCCCCCCCCC1=C(O)C(=O)c2c(nc3ccccc3c2-c2ccc(Br)cc2)C1=O | 83.4 | Non-Toxic | Non-Toxic | Active | Active | Active | Active | Active | – | – | – | – | – |
| CCCCCCCCCCCC1=C(O)C(=O)c2c(nc3ccccc3c2-c2ccc([N+](=O)[O-])cc2)C1=O | – | Non-Toxic | Non-Toxic | Active | Active | Active | Active | Active | – | – | – | – | – |
| CCCCCCCCCCCC1=C(O)C(=O)c2c(nc3ccccc3c2-c2ccc(F)cc2)C1=O | 81.4 | Toxic | – | – | – | – | – | – | – | – | – | – | – |
| CCCCCCCCCCCC1=C(O)C(=O)c2c(nc3ccc(OC)cc3c2-c2ccc([N+](=O)[O-])cc2)C1=O | 84.3 | Non-Toxic | Non-Toxic | Active | Active | Active | Active | Active | 81.9 | 76.3 | 99.2 | 94.4 | – |
| CC(=O)N[C@@H](CS)C(=O)O | – | – | – | – | – | – | – | – | – | – | – | – | Active |
| CCCCCCCCCCCC1=C(O)C(=O)c2c(nc3ccc(Br)cc3c2-c2ccc([N+](=O)[O-])cc2)C1=O | 91.2 | Non-Toxic | Non-Toxic | Active | Active | Active | Active | Active | – | – | – | – | – |
| CCCCCCCCCCCC1=C(O)C(=O)C2=C(Nc3ccccc3C2c2ccc(C)c(C)c2)C1=O (stereo not given) | – | Non-Toxic | Non-Toxic | Active | Active | Active | Active | Active | – | – | – | – | – |
